Source: ChEMBL document CHEMBL4270645, “Structure-activity relationship study of hypoxia-activated prodrugs for proteoglycan-targeted chemotherapy in chondrosarcoma” (Eur J Med Chem, 2018)
Calls of active or inactive are those of the source. The calls are words filed in the database; no cut-off is given here.

Assays:
H-EMC-SS [1] = assay: Antiproliferative activity against human HEMC-SS cells treated for 24 hrs under hypoxic condition followed by compound wash-out and incubated under normoxic condition for 48 hrs by alamar blue assay; type: functional, cell-based
Method in brief: (§1)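 HEMC-SS chondrosarcoma cells (DMEM/F12, 10% FCS, gentamicin) seeded 20.10^3/well, adhered overnight; drug dilution series added, final DMSO 0.5%. Exposed 24 h under normoxia (21% O2, 5% CO2, 37°C) or hypoxia (N2, O2<0.3%, 37°C), then washed with PBS and grown 48 h in normoxia. AlamarBlue viability; IC50 = 50% growth inhibition; at least triplicate, mean ± SD.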

H-EMC-SS [2] = assay: Antiproliferative activity against human HEMC-SS cells treated for 24 hrs under normoxic condition followed by compound wash-out and incubated under normoxic condition for 48 hrs by alamar blue assay; type: cell-based; method in brief: as §1
[3] = biological target: Aggrecan core protein (Bos taurus) (UniProt P13608); assay: Binding affinity to bovine articular cartilage aggrecan at 500 uM by SPR analysis
Aggrecan core protein (Bos taurus), sequence (P13608 whole entry): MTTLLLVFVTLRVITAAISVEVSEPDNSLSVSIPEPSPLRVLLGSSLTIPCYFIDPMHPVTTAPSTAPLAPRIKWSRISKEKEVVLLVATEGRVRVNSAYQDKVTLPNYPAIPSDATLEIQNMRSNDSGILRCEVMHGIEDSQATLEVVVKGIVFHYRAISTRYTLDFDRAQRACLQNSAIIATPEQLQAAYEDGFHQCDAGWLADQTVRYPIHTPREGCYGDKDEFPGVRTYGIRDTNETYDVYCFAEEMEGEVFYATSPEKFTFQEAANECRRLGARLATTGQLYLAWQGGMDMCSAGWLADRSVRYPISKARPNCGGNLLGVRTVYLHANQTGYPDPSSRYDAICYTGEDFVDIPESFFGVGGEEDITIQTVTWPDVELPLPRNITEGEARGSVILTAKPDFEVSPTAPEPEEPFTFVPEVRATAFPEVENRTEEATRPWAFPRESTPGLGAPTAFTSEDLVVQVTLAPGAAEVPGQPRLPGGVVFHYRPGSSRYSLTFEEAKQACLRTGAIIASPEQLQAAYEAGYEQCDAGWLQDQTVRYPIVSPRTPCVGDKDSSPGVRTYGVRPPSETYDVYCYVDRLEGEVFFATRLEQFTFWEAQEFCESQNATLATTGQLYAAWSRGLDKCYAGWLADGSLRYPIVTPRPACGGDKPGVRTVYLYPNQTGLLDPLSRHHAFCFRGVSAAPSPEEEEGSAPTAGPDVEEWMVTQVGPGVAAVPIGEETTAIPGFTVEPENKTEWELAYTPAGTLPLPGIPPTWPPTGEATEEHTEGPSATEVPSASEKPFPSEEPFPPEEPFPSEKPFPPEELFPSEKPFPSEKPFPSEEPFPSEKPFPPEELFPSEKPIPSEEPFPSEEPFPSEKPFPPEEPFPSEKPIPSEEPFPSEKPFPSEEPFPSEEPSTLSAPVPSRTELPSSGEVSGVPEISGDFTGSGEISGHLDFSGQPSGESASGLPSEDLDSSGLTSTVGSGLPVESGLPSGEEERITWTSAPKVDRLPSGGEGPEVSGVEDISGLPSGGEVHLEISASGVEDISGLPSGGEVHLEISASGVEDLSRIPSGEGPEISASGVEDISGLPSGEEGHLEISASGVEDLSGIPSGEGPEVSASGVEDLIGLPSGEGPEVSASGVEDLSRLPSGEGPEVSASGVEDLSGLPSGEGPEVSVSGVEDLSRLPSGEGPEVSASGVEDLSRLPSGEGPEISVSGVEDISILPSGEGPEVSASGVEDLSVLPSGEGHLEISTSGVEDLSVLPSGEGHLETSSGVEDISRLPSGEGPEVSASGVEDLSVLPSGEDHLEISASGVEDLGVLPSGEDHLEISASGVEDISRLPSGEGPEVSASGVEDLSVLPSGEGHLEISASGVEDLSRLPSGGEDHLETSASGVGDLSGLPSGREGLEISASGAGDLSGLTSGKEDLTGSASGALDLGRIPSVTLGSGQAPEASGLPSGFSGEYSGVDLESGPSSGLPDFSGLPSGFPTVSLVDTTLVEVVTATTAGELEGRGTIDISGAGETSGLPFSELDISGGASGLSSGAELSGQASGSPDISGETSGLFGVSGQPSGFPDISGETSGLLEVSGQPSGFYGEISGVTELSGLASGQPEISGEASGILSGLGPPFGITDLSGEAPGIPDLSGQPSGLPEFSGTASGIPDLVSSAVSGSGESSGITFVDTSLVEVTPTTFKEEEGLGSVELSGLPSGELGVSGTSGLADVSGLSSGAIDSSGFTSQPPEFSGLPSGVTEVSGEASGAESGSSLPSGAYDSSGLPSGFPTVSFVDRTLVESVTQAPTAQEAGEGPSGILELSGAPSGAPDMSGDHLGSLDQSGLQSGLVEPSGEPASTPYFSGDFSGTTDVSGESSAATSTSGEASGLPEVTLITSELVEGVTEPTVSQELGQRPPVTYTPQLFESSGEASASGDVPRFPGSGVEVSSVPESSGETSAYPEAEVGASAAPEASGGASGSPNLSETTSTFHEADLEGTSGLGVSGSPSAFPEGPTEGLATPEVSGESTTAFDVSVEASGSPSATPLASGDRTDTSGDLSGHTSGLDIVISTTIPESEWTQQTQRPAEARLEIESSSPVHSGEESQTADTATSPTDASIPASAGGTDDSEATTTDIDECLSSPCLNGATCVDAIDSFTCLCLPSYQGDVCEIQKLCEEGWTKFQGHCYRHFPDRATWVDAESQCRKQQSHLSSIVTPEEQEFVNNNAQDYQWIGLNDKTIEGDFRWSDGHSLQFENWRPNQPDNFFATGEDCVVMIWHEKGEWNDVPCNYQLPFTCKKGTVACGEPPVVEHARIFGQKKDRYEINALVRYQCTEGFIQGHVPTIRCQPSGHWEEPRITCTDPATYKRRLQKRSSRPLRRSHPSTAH
Method in brief: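 Aggrecan immobilised on sensor chip, free sites blocked with 1 M ethanolamine pH 8.5. Primary screen as binding level at 500 µM analyte in HBS-P+ running buffer, 30 µL/min, 600 s association, 200 s dissociation. Response corrected against a flow cell without aggrecan; regeneration with 2 M NaCl, 150 s.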

Aggrecan core protein = Aggrecan core protein (Bos taurus, UniProt P13608); assay: Binding affinity to bovine articular cartilage aggrecan by SPR analysis
Aggrecan core protein, sequence (P13608 whole entry): as above

H-EMC-SS [4] = assay: Selectivity index, ratio of IC50 for human HEMC-SS cells under normoxic condition to IC50 for human HEMC-SS cells under hypoxic condition; type: functional
[5] = Prodrug activation in pH 7.4 PBS buffer assessed as 25 ug/ml Escherichia coli nitroreductase-mediated corresponding phosphoramidate anion formation by measuring half life at 37 degC in presence of NADPH by RP-HPLC analysis; details: isolated protein
Method in brief: (§2)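 Recombinant E. coli nitroreductase (final 25 or 15 µg/mL) with prodrug 17 µM and NADPH 0.9 mM final, in 10 mM sodium phosphate pH 7.4, 37°C. Aliquots over 2 h run on C18 RP-HPLC; remaining prodrug from peak area at 322 nm. Enzyme-free NADPH controls run in parallel.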

[6] = Prodrug activation in pH 7.4 PBS buffer assessed as 15 ug/ml Escherichia coli nitroreductase-mediated corresponding phosphoramidate anion formation by measuring half life at 37 degC in presence of NADPH by RP-HPLC analysis; details: isolated protein; method in brief: as §2
[7] = Chemical stability in 3 equiv sodium dithionite/CH3CN,/cacodylate buffer at pH 7.4 at 37 degC after 24 hrs by 31P NMR analysis; type: physicochemical; details: pH 7.4, 24 h
[8] = Chemical stability in pH 7.4 sodium phosphate buffer assessed as drug metabolism at 17 uM at 37 degC after 24 hrs by RP-HPLC analysis; type: physicochemical; details: read-out: Drug metabolism
Method in brief: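 Prodrug at 17 µM in 10 mM sodium phosphate pH 7.4 with 0.13% DMSO, 37°C. Aliquots over 24 h run directly on C18 RP-HPLC (H2O/ACN gradient with 15 mM TFA). Remaining prodrug calculated from peak area at 322 nm.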

[9] = Prodrug activation in 3 equiv sodium dithionite/CH3CN,/cacodylate buffer at pH 7.4 assessed as bis(2-chloroethyl)phosphoramidate anion formation by measuring half life at 37 degC by 31P NMR analysis; type: physicochemical
Method in brief: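 Incubation with 3 equiv sodium dithionite in CH3CN/0.1 M cacodylate buffer pH 7.4, probe at 37°C. 31P NMR spectra over 24 h against coaxial Ph3PO reference (26 ppm). Parent loss and phosphoramidate anion formation quantified from peak areas; average of two runs.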

[10] = Stability in rabbit plasma at 37 degC after 24 hrs by 31P NMR analysis; type: ADME, cell-free, Oryctolagus cuniculus
Method in brief: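 Heparinised rabbit blood centrifuged (4°C, 1300 g, 10 min) to give plasma. About 10 mg prodrug in 90 µL CH3CN plus 330 µL plasma, followed by 31P NMR at 37°C over 24 h; peak areas, average of two runs.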

[11] = Prodrug activation in pH 7.4 PBS buffer assessed as 15 to 25 ug/ml Escherichia coli nitroreductase-mediated bis(2-chloroethyl)phosphoramidate anion formation by measuring half life at 37 degC in presence of NADPH by RP-HPLC analysis; details: isolated protein; method in brief: as §2

SMILES: Cn1c(COP(=O)(NCC[N+](C)(C)Cc2ccccc2)N(CCCl)CCCl)cnc1[N+](=O)[O-].[I-] (stereo not drawn)
- IC50 (H-EMC-SS [1]): 1.1 µM
- IC50 (H-EMC-SS [2]): 6.4 µM
- Activity [3]: Active
- Kd (Aggrecan core protein): 2900 µM
- Ratio IC50 (H-EMC-SS [4]): 6

SMILES: Cn1c(COP(=O)(NCCC[N+](C)(C)C)N(CCCl)CCCl)cnc1[N+](=O)[O-].[I-] (stereo not drawn)
- IC50 (H-EMC-SS [1]): 4.3 µM
- t1/2 [5]: 5 min
- IC50 (H-EMC-SS [2]): 29.3 µM
- Activity [3]: Active
- t1/2 [6]: 15 min
- Kd (Aggrecan core protein): 1290 µM
- Ratio IC50 (H-EMC-SS [4]): 7

SMILES: CC[N+](C)(C)CCCCCNP(=O)(OCc1cnc([N+](=O)[O-])n1C)N(CCCl)CCCl.[I-] (stereo not drawn)
- IC50 (H-EMC-SS [1]): 1.5 µM
- IC50 (H-EMC-SS [2]): 15.8 µM
- Activity [3]: Active
- Kd (Aggrecan core protein): 3560 µM
- Ratio IC50 (H-EMC-SS [4]): 11

SMILES: Cn1c(COP(=O)(NCCCC[N+](C)(C)Cc2ccccc2)N(CCCl)CCCl)cnc1[N+](=O)[O-].[I-] (stereo not drawn)
- IC50 (H-EMC-SS [1]): 1.8 µM
- IC50 (H-EMC-SS [2]): 18 µM
- Activity [3]: Active
- Kd (Aggrecan core protein): 5270 µM
- Ratio IC50 (H-EMC-SS [4]): 10

SMILES: CC[N+](C)(CC)CCCCNP(=O)(OCc1cnc([N+](=O)[O-])n1C)N(CCCl)CCCl.[I-] (stereo not drawn)
- IC50 (H-EMC-SS [1]): 2.4 µM
- IC50 (H-EMC-SS [2]): 13.4 µM
- Activity [3]: Active
- Kd (Aggrecan core protein): 4970 µM
- Ratio IC50 (H-EMC-SS [4]): 6

SMILES: CC[N+](C)(CCCCNP(=O)(OCc1cnc([N+](=O)[O-])n1C)N(CCCl)CCCl)Cc1ccccc1.[I-] (stereo not drawn)
- IC50 (H-EMC-SS [1]): 1.7 µM
- Stability [7]: Stable
- degraded at 24 h, 17 µM [8]: < 5%
- IC50 (H-EMC-SS [2]): 40.7 µM
- t1/2 [9]: < 2 min
- Activity [3]: Active
- Stability [10]: Stable
- t1/2 [11]: < 1 min
- Kd (Aggrecan core protein): 2100 µM
- Ratio IC50 (H-EMC-SS [4]): 24

SMILES: CC[N+](CC)(CC)CCCNP(=O)(OCc1cnc([N+](=O)[O-])n1C)N(CCCl)CCCl.[I-] (stereo not drawn)
- IC50 (H-EMC-SS [1]): 1.4 µM
- IC50 (H-EMC-SS [2]): 9.7 µM
- Activity [3]: Active
- Kd (Aggrecan core protein): 3490 µM
- Ratio IC50 (H-EMC-SS [4]): 7

SMILES: Cn1c(COP(=O)(NCCC[N+](C)(C)Cc2ccccc2)N(CCCl)CCCl)cnc1[N+](=O)[O-].[I-] (stereo not drawn)
- IC50 (H-EMC-SS [1]): 0.4 µM
- IC50 (H-EMC-SS [2]): 5.4 µM
- Activity [3]: Active
- Kd (Aggrecan core protein): 2990 µM
- Ratio IC50 (H-EMC-SS [4]): 14

SMILES: CC[N+](C)(C)CCCCNP(=O)(OCc1cnc([N+](=O)[O-])n1C)N(CCCl)CCCl.[I-] (stereo not drawn)
- IC50 (H-EMC-SS [1]): 1.5 µM
- IC50 (H-EMC-SS [2]): 10.2 µM
- Activity [3]: Active
- Kd (Aggrecan core protein): 2020 µM
- Ratio IC50 (H-EMC-SS [4]): 7

SMILES: CC[N+](C)(CCCCCNP(=O)(OCc1cnc([N+](=O)[O-])n1C)N(CCCl)CCCl)Cc1ccccc1.[I-] (stereo not drawn)
- IC50 (H-EMC-SS [1]): 0.8 µM
- IC50 (H-EMC-SS [2]): 12.9 µM
- Activity [3]: Active
- Kd (Aggrecan core protein): 3470 µM
- Ratio IC50 (H-EMC-SS [4]): 16

SMILES: Cn1c(COP(=O)(NCCCCC[N+](C)(C)C)N(CCCl)CCCl)cnc1[N+](=O)[O-].[I-] (stereo not drawn)
- IC50 (H-EMC-SS [1]): 2.4 µM
- IC50 (H-EMC-SS [2]): 25.8 µM
- Activity [3]: Active
- Kd (Aggrecan core protein): 4220 µM
- Ratio IC50 (H-EMC-SS [4]): 11

SMILES: CC[N+](C)(CCCNP(=O)(OCc1cnc([N+](=O)[O-])n1C)N(CCCl)CCCl)Cc1ccccc1.[I-] (stereo not drawn)
- IC50 (H-EMC-SS [1]): 2.1 µM
- IC50 (H-EMC-SS [2]): 20.8 µM
- Ratio IC50 (H-EMC-SS [4]): 10

SMILES: Cn1c(COP(=O)(NCCCCC[N+](C)(C)Cc2ccccc2)N(CCCl)CCCl)cnc1[N+](=O)[O-].[I-] (stereo not drawn)
- IC50 (H-EMC-SS [1]): 2.8 µM
- IC50 (H-EMC-SS [2]): 28.9 µM
- Activity [3]: Active
- Kd (Aggrecan core protein): 2550 µM
- Ratio IC50 (H-EMC-SS [4]): 10

SMILES: Cn1c(COP(=O)(NCCBr)NCCBr)cnc1[N+](=O)[O-] [EVOFOSFAMIDE]
- IC50 (H-EMC-SS [1]): 0.13 µM
- IC50 (H-EMC-SS [2]): 2.9 µM
- Ratio IC50 (H-EMC-SS [4]): 23
